Test [1] concerns Escherichia coli. As to the kind of experiment: Inhibition of Escherichia coli SoxS binding to DNA at 50 ug/mL.
Test [2] can be described thus: Inhibition of Escherichia coli SoxS binding to DNA.
In test [3] the test system is Staphylococcus aureus. The experiment in a line: Antimicrobial activity against antibiotic-susceptible Staphylococcus aureus RN450. It counts as functional.
Test [4] deals with Escherichia coli. As to the kind of experiment: Antimicrobial activity against antibiotic-susceptible Escherichia coli ML308-225. It counts as functional.
Test [5] can be described thus: Inhibition of Escherichia coli MarA binding to DNA. A digest of the protocol: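 Binding of the 6-His-tagged Mar protein (20 nM) to biotinylated double-stranded target DNA (2 nM) was measured with test compound on streptavidin-coated wells. After washing, retained protein was read by luminescence, and inhibition appeared as signal loss. Selected compounds were also incubated with DNA and run on agarose gels to check whether they altered DNA structure.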

Test [6] deals with Escherichia coli. As to the kind of experiment: Inhibition of Escherichia coli Rob binding to DNA. The test is classed as functional, organism-based.
In test [7] the target is T1, HTH-type transcriptional regulator ExsA (Pseudomonas aeruginosa (strain ATCC 15692 / PAO1 / 1C / PRS 101 / LMG12228), UniProt P26993).
T1 sequence (P26993 whole entry): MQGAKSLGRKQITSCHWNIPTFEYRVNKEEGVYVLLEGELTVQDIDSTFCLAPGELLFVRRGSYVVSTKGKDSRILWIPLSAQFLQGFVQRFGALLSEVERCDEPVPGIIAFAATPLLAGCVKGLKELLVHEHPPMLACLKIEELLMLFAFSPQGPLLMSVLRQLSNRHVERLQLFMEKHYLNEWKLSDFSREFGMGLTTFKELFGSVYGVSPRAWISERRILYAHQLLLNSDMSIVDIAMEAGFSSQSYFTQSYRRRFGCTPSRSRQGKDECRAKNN
The experiment in a line: Inhibition of Pseudomonas aeruginosa ExsA binding to DNA.

Test [8] in a line: Inhibition of Salmonella Typhimurium Rma binding to DNA. Also noted: species or system Salmonella enterica subsp. enterica serovar Typhimurium.
Test [9] can be described thus: Inhibition of Proteus mirabilis PqrA binding to DNA.
Test [10] deals with Escherichia coli. The experiment in a line: Reduction of colony formation in urinary tract infection mouse model assessed per gram of kidney at 10 mg/kg, ip. It counts as functional. Conditions: route intraperitoneal.
Test [11] deals with Escherichia coli. The experiment in a line: Inhibition of Escherichia coli SoxS binding to DNA at 25 ug/mL.

In the case of `O=[N+]([O-])c1ccc2nc(-c3ccccc3)n(O)c2c1`, the inhibition in test [1] stood at 38%. As to `O=C(NCc1ccc(-c2nc3ccc([N+](=O)[O-])cc3n2O)cc1)c1ccccc1`, the inhibition in [1] is 44%. With `CN(C)c1ccc(C(=O)Nc2ccc(-c3nc4ccc([N+](=O)[O-])cc4n3O)cc2)cc1`, the IC50 in test [2] is 820 nM; in test [5] it was 1200 nM; in [6], 1300 nM; in test [7] it was 1900 nM; in test [8], 1800 nM; in test [9], 1400 nM. The MIC in test [3] and in [4] was greater than 64 µg/mL each time. Moreover, in test [10], the CFU is listed as 0.5.

`Nc1cccc(-c2nc3ccc([N+](=O)[O-])cc3n2O)c1` returned an inhibition in test [1] of 60%. The compound `NC(=O)c1ccc2nc(-c3ccccc3)n(O)c2c1` had an inhibition in test [1] of 14%.

The compound `CN(C)c1ccc(-c2nc3ccc([N+](=O)[O-])cc3n2O)cc1` came in with an inhibition in [1] of 75%. With `O=C(Nc1ccc(-c2nc3ccc([N+](=O)[O-])cc3n2O)cc1)c1ccccc1`, the inhibition in test [1] and in [11] was 100% throughout. For the same compound, the half-inhibitory concentration (IC50) in [2] is 17000 nM. In addition, the minimal inhibitory concentration (MIC) in test [3] and in test [4] was greater than 64 µg/mL each time.

Consider `On1c(-c2ccccc2)nc2ccc(F)cc21`, for which, in test [1], the inhibition was found to be 26%. Regarding `O=C(Nc1ccc(-c2nc3ccc([N+](=O)[O-])cc3n2O)cc1)c1ccc(F)cc1`, the 50% inhibitory concentration (IC50) was 2800 nM in test [2], 4700 nM in test [6], 4000 nM in test [7] and 4900 nM in test [8]. Also, the MIC in test [3] and in [4] was greater than 64 µg/mL throughout. As to `CC(=O)Nc1cccc(-c2nc3ccc([N+](=O)[O-])cc3n2O)c1`, the inhibition in [1] is 32%.

In turn, `Nc1ccccc1-c1nc2ccc([N+](=O)[O-])cc2n1O` showed an inhibition in [1] of 2%.

Compound `C/C(=N/O)c1ccc2nc(-c3ccccc3)n(O)c2c1` registered an inhibition in test [1] of 38%. Same read-out and setting: for `CCCOn1c(-c2ccccc2)nc2ccc([N+](=O)[O-])cc21` the value was 0%; for `O=[N+]([O-])c1ccc2nc(-c3ccccc3)n(OCCO)c2c1`, 0%. In test [1], `CC(=O)c1ccc2nc(-c3ccccc3)n(O)c2c1` displayed an inhibition of 37%.

On to `COc1ccc2nc(-c3ccccc3)n(O)c2c1`, for which, in test [1], the inhibition is 0%.

In test [1], `N#Cc1ccc2nc(-c3ccccc3)n(O)c2c1` returned an inhibition of 30%. In test [1], `Nc1ccc(-c2nc3ccc([N+](=O)[O-])cc3n2O)cc1` registered an inhibition of 80%. `O=[N+]([O-])c1ccc2nc(-c3ccc(O)cc3)n(O)c2c1`: in [1], the inhibition was determined as 35%.

In the case of `O=[N+]([O-])c1ccc2nc(-c3ccc(Oc4ccccc4)cc3)n(O)c2c1`, the inhibition in test [1] is 14%. As for `CS(=O)(=O)c1ccc2nc(-c3ccccc3)n(O)c2c1`, the inhibition in test [1] is 35%. As to `COn1c(-c2ccccc2)nc2ccc([N+](=O)[O-])cc21`, the inhibition in test [1] was 17%. In test [2], `O=C(Nc1ccc(-c2nc3ccc([N+](=O)[O-])cc3n2O)cc1)c1cccc(Cl)c1` showed an IC50 of 3400 nM. The MIC in test [3] and in test [4] was greater than 64 µg/mL in each case. On to `Cc1ccc(C(=O)Nc2ccc(-c3nc4ccc([N+](=O)[O-])cc4n3O)cc2)cc1`, for which the half-maximal inhibitory concentration (IC50) in test [2] turned out to be 10000 nM. In addition, the MIC in test [3] and in test [4] was greater than 64 µg/mL each time.

As for `On1c(-c2ccccc2)nc2ccc(C(F)(F)F)cc21`, in test [1], the inhibition was 26%. Still for that read-out and setting: then `CC(C)(C)c1ccc2nc(-c3ccccc3)n(O)c2c1`, with 0%. Compound `CC(=O)Nc1ccccc1-c1nc2ccc([N+](=O)[O-])cc2n1O` showed an inhibition in [1] of 31%. The same measure, in the same setting: then `COc1ccc(-c2nc3ccc([N+](=O)[O-])cc3n2O)cc1`, with 12%; and `NCCOn1c(-c2ccccc2)nc2ccc([N+](=O)[O-])cc21`, with 0%; and `On1c(-c2ccccc2)nc2ccccc21`, with 0%. The same measure, in the same setting: then `CN(C)c1ccc2nc(-c3ccccc3)n(O)c2c1`, with 28%. On to `CC(=O)Nc1ccc(-c2nc3ccc([N+](=O)[O-])cc3n2O)cc1`, for which the inhibition stood at 100% in [1] and 58% in test [11]. Compound `O=C(O)COn1c(-c2ccccc2)nc2ccc([N+](=O)[O-])cc21` showed an inhibition in test [1] of 14%.

In turn, `CCOC(=O)COn1c(-c2ccccc2)nc2ccc([N+](=O)[O-])cc21` showed an inhibition in [1] of 0%. Still for that read-out and setting: then `O=C(O)CCOn1c(-c2ccccc2)nc2ccc([N+](=O)[O-])cc21`, with 0%; and `O=C(O)c1ccc2nc(-c3ccccc3)n(O)c2c1`, with 12%; and `N#CCOn1c(-c2ccccc2)nc2ccc([N+](=O)[O-])cc21`, with 12%. Consider `CN(C)c1cccc(-c2nc3ccc([N+](=O)[O-])cc3n2O)c1`, for which, in test [1], the inhibition was 30%. Still for that read-out and setting: for `O=[N+]([O-])c1ccc2nc(-c3ccc(Br)cc3)n(O)c2c1` the value was 26%. The compound `COc1ccc(C(=O)Nc2ccc(-c3nc4ccc([N+](=O)[O-])cc4n3O)cc2)cc1` gave an IC50 in test [2] of 2500 nM. The minimum inhibitory concentration (MIC) in test [3] and in test [4] was greater than 64 µg/mL throughout. In test [10], this compound yielded a CFU of 1.

One may read the inhibition as the change of the read-out against control, counted positive when it falls. In general, IC50 refers to the concentration that inhibits the measured activity by half. A high value points to a need for much substance. The term MIC denotes the least concentration at which growth counts as inhibited.

Source of the values: ChEMBL document CHEMBL1139810, “Novel anti-infection agents: small-molecule inhibitors of bacterial transcription factors” (Bioorg Med Chem Lett, 2007).
